Assay results of several laboratories.
Protocols differ between the studies behind these lines. In brackets after ≈: the same amount, converted by molar mass.

For N#Cc1ccc(C[C@@H](Nc2c(Nc3ccc(F)cc3)c(=O)c2=O)C(=O)N2CCc3ccccc32)cc1, the kinetic solubility was 11.8 µM (≈ 5.67 µg/mL) (aqueous buffer; 2 h, pH 7.4, 37 °C).
O=[N+]([O-])c1ccc(Nc2ncnc3ccc(-c4cccc(N5CCOCC5)c4)cc23)cc1C(F)(F)F has a thermodynamic solubility of less than 0.4 µM (aqueous buffer; pH 7.4, 25 °C).
Cc1ccccc1CN1C(=O)C2=C(CCN(Cc3ccccc3)C2)N2CCN=C12 has a solubility of 98600 µg/mL (shake flask; aqueous buffer; pH 4.5).
The thermodynamic solubility of CCCCCCCCCCCCCCCC(=O)NCCO is reported as less than 16 µg/mL (aqueous buffer; 12 h, pH 6.8, 37 °C).
For CNS(=O)(=O)c1ccc(Nc2ncc(C(F)(F)F)c([C@H]3CC[C@@](C)(O)CC3)n2)c(C)c1, the solubility was 128 µM (FaSSIF; 2 h).
CC[C@H](C)[C@H](NC(=O)[C@H](C)NC(=O)CNC(=O)[C@H](Cc1ccccc1)NC(=O)[C@H](CC(N)=O)NC(=O)[C@H](CC(N)=O)NC(=O)[C@H](CO)NC(=O)[C@H](CO)NC(=O)[C@H](Cc1c[nH]cn1)NC(=O)[C@@H](NC(=O)[C@H](CC(C)C)NC(=O)[C@H](Cc1ccccc1)NC(=O)[C@H](CC(N)=O)NC(=O)[C@H](C)NC(=O)[C@H](CC(C)C)NC(=O)[C@H](CCCNC(=N)N)NC(=O)[C@H](CCC(N)=O)NC(=O)[C@@H](NC(=O)[C@H](C)NC(=O)[C@@H]1CSSC[C@H](NC(=O)[C@@H](N)CCCCN)C(=O)N[C@@H](CC(N)=O)C(=O)N[C@@H]([C@@H](C)O)C(=O)N[C@@H](C)C(=O)N[C@@H]([C@@H](C)O)C(=O)N1)[C@@H](C)O)C(C)C)C(=O)N[C@@H](CC(C)C)C(=O)N[C@@H](CO)C(=O)N[C@@H](CO)C(=O)N[C@H](C(=O)N[C@@H](CC(N)=O)C(=O)N[C@H](C(=O)NCC(=O)N[C@@H](CO)C(=O)N[C@@H](CC(N)=O)C(=O)N[C@H](C(=O)N[C@@H](Cc1ccc(O)cc1)C(N)=O)[C@@H](C)O)C(C)C)[C@@H](C)O has a thermodynamic solubility of 37 µg/mL (PBS; 1 h, pH 7.4).
The kinetic solubility of O=C(N1CCCCC1)C12CC(c3ccccc3)(C1)C2 is reported as 266 µM (≈ 67.9 µg/mL) (PBS; 2 h, pH 7.4, 25 °C).
With N#Cc1ccc(C[C@H](NC(=O)c2cc3cc(F)ccc3[nH]2)C(=O)N2CCc3ccccc32)cc1 the kinetic solubility was 1 µM (≈ 0.452 µg/mL) (aqueous buffer; 2 h, pH 7.4, 37 °C).
CO[C@H]1C[C@@H]2CC[C@@H](C)[C@@](O)(O2)C(=O)C(=O)N2CCCC[C@H]2C(=O)O[C@H]([C@H](C)C[C@@H]2CC[C@@H](O)[C@H](OC)C2)CC(=O)[C@H](C)/C=C(\C)[C@@H](O)[C@@H](OC)C(=O)[C@H](C)C[C@H](C)/C=C/C=C/C=C/1C has a thermodynamic solubility of 6 µM (aqueous buffer; 18 h, pH 7.4).
For N#Cc1ccc(C[C@H](Nc2nnc(-c3ccc(F)cc3)o2)C(=O)N2CCc3ccccc32)cc1, the kinetic solubility was 4.8 µM (≈ 2.18 µg/mL) (aqueous buffer; 2 h, pH 7.4, 37 °C).
CN1CCN(c2cccc(-c3ccc4ncnc(Nc5ccc(Cl)c(C(F)(F)F)c5)c4c3)c2)CC1 gave a thermodynamic solubility of less than 1.4 µM (aqueous buffer; pH 7.4, 25 °C).
With N#Cc1ccc(C[C@H](Nc2nnc(-c3ccc(F)cc3)s2)C(=O)N2CCc3ccccc32)cc1 the kinetic solubility was 4.5 µM (≈ 2.11 µg/mL) (aqueous buffer; 2 h, pH 7.4, 37 °C).
For CCCCCCCCCCCCCCCC(=O)NCCOC(=O)C[C@@H](CN)CC(C)C, the thermodynamic solubility was 3780 µg/mL (aqueous buffer; 12 h, pH 6.8, 37 °C).
With Fc1ccccc1Nc1nc(-c2ccncc2)nc2c1CNCC2 the thermodynamic solubility was 596 µM (PBS; 24 h, pH 7.4).
Cc1ccc(-c2nnc(N[C@@H](Cc3ccc(C#N)cc3)C(=O)N3CCc4ccccc43)o2)cc1 gave a kinetic solubility of 5.4 µM (≈ 2.43 µg/mL) (aqueous buffer; 2 h, pH 7.4, 37 °C).
The kinetic solubility of CCN(CC)CCNC(=O)c1cc(S(C)(=O)=O)cnc1OC is reported as 393 µM (≈ 129 µg/mL) (PBS; 2 h, pH 7.4, 25 °C).
